{"data": "Experimental data collected from several papers", "technique": "competition with immobilised ligand", "RPS6KA5 N-terminal kinase domain": "Ribosomal protein S6 kinase alpha-5, N-terminal kinase domain (RPS6KA5, Homo sapiens, UniProt O75582)", "RPS6KA5 C-terminal kinase domain": "Ribosomal protein S6 kinase alpha-5, C-terminal kinase domain (RPS6KA5, Homo sapiens, UniProt O75582)"}
{"Compound": "O=C(NCCCN1CCOCC1)c1ccc(Nc2nccc(-c3cc4ccccc4s3)n2)cc1", "target": "RPS6KA5 N-terminal kinase domain", "assay": "binding", "setting": "1 µM", "remaining binding [%]": 100}
{"Compound": "O=C(O)c1cc(-c2ccc(C3CCNCC3)cc2)c2ccc(-c3ccc(C(F)(F)F)cc3)cc2c1", "target": "RPS6KA5 C-terminal kinase domain", "assay": "cell-free assay", "setting": "1 µM", "remaining binding [%]": 100}
{"Compound": "Nc1ncc2c(n1)-c1c([nH]c3ccc(C#CC4CC4)cc13)CCCC2", "target": "RPS6KA5 N-terminal kinase domain", "assay": "binding", "setting": "1 µM", "remaining binding [%]": 93}
{"Compound": "O=C(NCC1CCOCC1)c1n[nH]cc1NC(=O)c1c(F)cccc1F", "target": "RPS6KA5 C-terminal kinase domain", "assay": "binding", "setting": "1 µM", "remaining binding [%]": 94}
{"Compound": "CN(C)c1nccc(-c2cnc3ncccn23)n1", "target": "RPS6KA5 C-terminal kinase domain", "assay": "binding", "setting": "1 µM", "remaining binding [%]": 100}
{"Compound": "O=C(Nc1c[nH]nc1C(=O)NC1CCNCC1)c1cc(F)cc(F)c1", "target": "RPS6KA5 N-terminal kinase domain", "assay": "binding", "setting": "1 µM", "remaining binding [%]": 96}
{"Compound": "O=C(c1ccc(Nc2nccc(-c3cc4ccccc4s3)n2)cc1)N1CCC(N2CCCC2)CC1", "target": "RPS6KA5 N-terminal kinase domain", "assay": "binding", "setting": "1 µM", "remaining binding [%]": 100}
{"Compound": "C[C@@H](c1ccc(-n2cnc3c(N)ncnc32)cc1)N1CCc2nn(C)c(Cc3ccccc3)c2C1=O", "target": "RPS6KA5 N-terminal kinase domain", "assay": "binding", "setting": "0.1 µM", "remaining binding [%]": 95}
{"Compound": "COc1cnc(Nc2cccc(S(N)(=O)=O)c2)nc1N1CCN(c2ccccc2)CC1", "target": "RPS6KA5 C-terminal kinase domain", "assay": "binding", "setting": "1 µM", "remaining binding [%]": 97}
{"Compound": "NS(=O)(=O)c1cc(NC(=O)C2(c3ccccc3Cl)CC2)ccc1Oc1cccc(Cl)c1", "target": "RPS6KA5 N-terminal kinase domain", "assay": "cell-free assay", "setting": "1 µM", "remaining binding [%]": 100}
{"Compound": "N[C@@H]1CCN(c2nccc(-c3cnn4ncccc34)n2)C1", "target": "RPS6KA5 C-terminal kinase domain", "assay": "binding", "setting": "1 µM", "remaining binding [%]": 100}
{"Compound": "C=CC(=O)N1CCC(C(=O)NCC(=O)N2CCN(c3nc(-c4cnc(N)nc4C(F)F)nc(N4CCOCC4)n3)CC2)CC1", "target": "RPS6KA5 C-terminal kinase domain", "assay": "binding", "setting": "1 µM", "remaining binding [%]": 100}
{"Compound": "COc1ncc2cc3ccccc3nc2c1C#N", "target": "RPS6KA5 N-terminal kinase domain", "assay": "cell-free assay", "setting": "5 µM", "remaining binding [%]": 91}
{"Compound": "CNC(=O)[C@@H]1CC[C@@H](n2c(-c3ccc4cnccc4c3)nc3ccc(C(=O)NCc4cccc(C(N)=O)c4)cc32)C1", "target": "RPS6KA5 N-terminal kinase domain", "assay": "binding", "setting": "1 µM", "remaining binding [%]": 100}
{"Compound": "CCN1CCN(Cc2ccc(C(=O)Nc3ccc(C)c(Oc4ccc5c(c4)CC(=O)N5)c3)cc2C(F)(F)F)CC1", "target": "RPS6KA5 C-terminal kinase domain", "assay": "binding", "setting": "1 µM", "remaining binding [%]": 100}
{"Compound": "c1cnn2ncc(-c3ccnc(N4CCC45COC5)n3)c2c1", "target": "RPS6KA5 N-terminal kinase domain", "assay": "binding", "setting": "1 µM", "remaining binding [%]": 100}
{"Compound": "CSc1cccnc1N1CCN(Cc2nc3ccccc3[nH]2)CC1", "target": "RPS6KA5 C-terminal kinase domain", "assay": "cell-free assay", "setting": "1 µM", "remaining binding [%]": 100}
{"Compound": "COc1cnc(Nc2cccc(S(N)(=O)=O)c2)nc1N1CCN(c2ccccc2)C(=O)C1", "target": "RPS6KA5 C-terminal kinase domain", "assay": "binding", "setting": "1 µM", "remaining binding [%]": 100}
{"Compound": "Cc1c[nH]c2nccc(Oc3c(F)cc(Nc4cc(Cl)nc(N)n4)cc3F)c12", "target": "RPS6KA5 N-terminal kinase domain", "assay": "cell-free assay", "setting": "0.1 µM", "remaining binding [%]": 100}
{"Compound": "c1cncc(-c2cccc(Nc3nccc(NC4CCCCC4)n3)c2)c1", "target": "RPS6KA5 C-terminal kinase domain", "assay": "binding", "setting": "10 µM", "remaining binding [%]": 100}
{"Compound": "O=C(c1ccc(Nc2ncc(Cl)c(-c3ccc(Cl)s3)n2)cc1)N1CCC(N2CCCC2)CC1", "target": "RPS6KA5 N-terminal kinase domain", "assay": "binding", "setting": "1 µM", "remaining binding [%]": 100}
{"Compound": "CC(=O)N1CCC(c2ccc(C(=O)NC3=NCCN3)cc2C(F)(F)F)CC1", "target": "RPS6KA5 N-terminal kinase domain", "assay": "cell-free assay", "setting": "1 µM", "remaining binding [%]": 100}
{"Compound": "Cc1cnc(Nc2ccc(C(=O)N3CCC(N4CCCC4)CC3)cc2)nc1-c1cc2ccccc2s1", "target": "RPS6KA5 C-terminal kinase domain", "assay": "binding", "setting": "1 µM", "remaining binding [%]": 96}
{"Compound": "COc1ccc2c(c1)O[C@@H](c1ccc(OC)c(OC)c1)C[C@H]2NC(=O)C1(c2ccc3c(c2)OC(F)(F)O3)CC1", "target": "RPS6KA5 C-terminal kinase domain", "assay": "cell-free assay", "setting": "1 µM", "remaining binding [%]": 100}
{"Compound": "C[C@@H]1CCN(c2nccc(-c3cnn4ncccc34)n2)C1", "target": "RPS6KA5 N-terminal kinase domain", "assay": "binding", "setting": "1 µM", "remaining binding [%]": 70}
{"Compound": "O=C(Nc1cccnn1)N1CC(C/C=C/c2cncc(Oc3ccc(C(F)(F)F)cn3)n2)C1", "target": "RPS6KA5 N-terminal kinase domain", "assay": "cell-free assay", "setting": "1 µM", "remaining binding [%]": 100}
{"Compound": "F[C@@H]1CCN(c2nccc(-c3cnn4ncccc34)n2)C1", "target": "RPS6KA5 N-terminal kinase domain", "assay": "binding", "setting": "1 µM", "remaining binding [%]": 100}
{"Compound": "O=C(c1ccc(Nc2ncc(Cl)c(-c3cc4ccccc4s3)n2)cc1)N1CCC(N2CCCC2)CC1", "target": "RPS6KA5 N-terminal kinase domain", "assay": "binding", "setting": "1 µM", "remaining binding [%]": 100}
{"Compound": "Cc1cnn2ncc(-c3ccnc(N(C)C)n3)c2c1", "target": "RPS6KA5 C-terminal kinase domain", "assay": "binding", "setting": "1 µM", "remaining binding [%]": 100}
{"Compound": "O=C(NCCCN1CCOCC1)c1ccc(Nc2ncc(Cl)c(-c3ccc(Cl)s3)n2)cc1", "target": "RPS6KA5 C-terminal kinase domain", "assay": "binding", "setting": "1 µM", "remaining binding [%]": 54}
{"Compound": "CN([C@@H]1CCc2c(CC(=O)O)c3cc(S(C)(=O)=O)ccc3n2C1)S(=O)(=O)c1ccc(F)cc1", "target": "RPS6KA5 N-terminal kinase domain", "assay": "cell-free assay", "setting": "1 µM", "remaining binding [%]": 85}
{"Compound": "CN(CCCC(F)(F)F)c1nccc(-c2cnn3ncccc23)n1", "target": "RPS6KA5 N-terminal kinase domain", "assay": "binding", "setting": "1 µM", "remaining binding [%]": 100}
